Measured values from ChEMBL document CHEMBL1122179, “1-(alkylamino)isochromans: hypotensives with peripheral and central activities” (J Med Chem, 1982).
Calls of active or inactive are those of the source. The rule behind the calls is not given here.

Assays:
Rattus norvegicus [1] = assay: Delta BP refers to oral hypotensive activity of compound which is evaluated at 4 hr and 24 hr in restrained, normotensive conscious rats at a dose of 50 mg/kg; assay type: functional, organism-based; design: dose 50 mg/kg
In short: (§1)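 Female Sprague-Dawley rats, normotensive, restrained in a towel. Blood pressure was read directly via chronic indwelling aortic cannulas exteriorized at the nape, before and 4 and 24 h after an oral dose suspended in carboxymethylcellulose (10 mL/kg). Values from two animals were averaged at each time; a mean change of at least 5 mmHg was taken as significant (p < 0.05).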

Rattus norvegicus [2] = assay: Delta BP refers to oral hypotensive activity of compound which is evaluated at 4 hr and 24 hr in restrained, normotensive conscious rats at a dose of 50 mg/kg; -19/-21; assay type: functional; in short: as §1
Rattus norvegicus [3] = assay: Delta BP refers to oral hypotensive activity of compound which is evaluated at 4 hr and 24 hr in restrained, normotensive conscious rats at a dose of 50 mg/kg; -15/-3; assay type: functional; in short: as §1
Rattus norvegicus [4] = assay: Delta BP refers to oral hypotensive activity of compound which is evaluated at 4 hr and 24 hr in restrained, normotensive conscious rats at a dose of 50 mg/kg; 0/-1; assay type: functional; in short: as §1
Rattus norvegicus [5] = assay: Delta BP refers to oral hypotensive activity of compound which is evaluated at 4 hr and 24 hr in restrained, normotensive conscious rats at a dose of 50 mg/kg; -4/-10; assay type: functional; in short: as §1
Rattus norvegicus [6] = assay: Delta BP refers to oral hypotensive activity of compound which is evaluated at 4 hr and 24 hr in restrained, normotensive conscious rats at a dose of 50 mg/kg; -3/-1; assay type: functional; in short: as §1
Rattus norvegicus [7] = assay: Delta BP refers to oral hypotensive activity of compound which is evaluated at 4 hr and 24 hr in restrained, normotensive conscious rats at a dose of 50 mg/kg; -16/-14; assay type: functional; in short: as §1
Rattus norvegicus [8] = assay: Delta BP refers to oral hypotensive activity of compound which is evaluated at 4 hr and 24 hr in restrained, normotensive conscious rats at a dose of 50 mg/kg; -20/-5; assay type: functional; in short: as §1
Rattus norvegicus [9] = assay: Delta BP refers to oral hypotensive activity of compound which is evaluated at 4 hr and 24 hr in restrained, normotensive conscious rats at a dose of 50 mg/kg; -2/2; assay type: functional; in short: as §1
Rattus norvegicus [10] = assay: Delta BP refers to oral hypotensive activity of compound which is evaluated at 4 hr and 24 hr in restrained, normotensive conscious rats at a dose of 50 mg/kg; -16/-26; assay type: functional; in short: as §1
Rattus norvegicus [11] = assay: Delta BP refers to oral hypotensive activity of compound which is evaluated at 4 hr and 24 hr in restrained, normotensive conscious rats at a dose of 50 mg/kg; -13/-2; assay type: functional; in short: as §1
Rattus norvegicus [12] = assay: Delta BP refers to oral hypotensive activity of compound which is evaluated at 4 hr and 24 hr in restrained, normotensive conscious rats at a dose of 15 mg/kg; -8/-10; assay type: functional; in short: as §1
Rattus norvegicus [13] = assay: Delta BP refers to oral hypotensive activity of compound which is evaluated at 4 hr and 24 hr in restrained, normotensive conscious rats at a dose of 50 mg/kg; -18/-28; assay type: functional; in short: as §1
Rattus norvegicus [14] = assay: Delta BP refers to oral hypotensive activity of compound which is evaluated at 4 hr and 24 hr in restrained, normotensive conscious rats at a dose of 15 mg/kg; -13/-14; assay type: functional; in short: as §1
Rattus norvegicus [15] = assay: Delta BP refers to oral hypotensive activity of compound which is evaluated at 4 hr and 24 hr in restrained, normotensive conscious rats at a dose of 50 mg/kg; -12/-5; assay type: functional; in short: as §1
Rattus norvegicus [16] = assay: Delta BP refers to oral hypotensive activity of compound which is evaluated at 4 hr and 24 hr in restrained, normotensive conscious rats at a dose of 50 mg/kg; -13/-19; assay type: functional; in short: as §1

With `COc1cc2c(cc1OC)C(CCN1CCN(c3ccc(Cl)cc3)CC1)OC(C)(C)C2` (centres undefined) the Delta blood pressure (Rattus norvegicus [1]) was “inactive”.

In the case of `COc1cc2c(cc1OC)C(CCCN1CCN(c3ccccn3)CC1)(c1ccc(F)cc1)OCC2` (centres undefined), the Delta blood pressure (Rattus norvegicus [2]) is reported as -19 mmHg.

Molecule `COc1cc2c(cc1OC)C(CN1CCN(c3ccccc3OC)CC1)OCC2` (centres undefined) has a Delta blood pressure (Rattus norvegicus [3]) of -15 mmHg.

Work on `COc1cc2c(cc1OC)C(C)(C)COC2CCN1CCN(c2cccc(C(F)(F)F)c2)CC1` (centres undefined) yielded a Delta blood pressure (Rattus norvegicus [4]) of 0 mmHg.

With `COc1cc2c(cc1OC)C(CCN1CCN(c3ccccn3)CC1)OC(C)(C)C2` (centres undefined) the Delta blood pressure (Rattus norvegicus [1]) was “inactive”.

`COc1cc2c(cc1OC)C(C)(C)COC2CCN1CCN(c2cccc(Cl)c2)CC1` (centres undefined) was tested, and the Delta blood pressure (Rattus norvegicus [5]) was -4 mmHg.

With `COc1cc2c(cc1OC)C(C)(CCN1CCN(c3ccccc3Cl)CC1)OCC2` (centres undefined) the Delta blood pressure (Rattus norvegicus [6]) was -3 mmHg.

`COc1cc2c(cc1OC)C(CCCN1CCN(c3cccc(Cl)c3)CC1)(c1ccc(F)cc1)OCC2` (centres undefined) was tested, and the Delta blood pressure (Rattus norvegicus [1]) was “inactive”.

In the case of `COc1cc2c(cc1OC)C(C)(C)COC2CCN1CCN(c2ccccc2)CC1` (centres undefined), the Delta blood pressure (Rattus norvegicus [7]) is reported as -16 mmHg.

With `COc1cc2c(cc1OC)C(C)(C)COC2CCN1CCN(c2ccc(F)cc2)CC1` (centres undefined) the Delta blood pressure (Rattus norvegicus [1]) was “inactive”.

`COc1cc2c(cc1OC)C(CCCN1CCN(c3ccccc3Cl)CC1)(c1ccc(F)cc1)OCC2` (centres undefined) was tested, and the Delta blood pressure (Rattus norvegicus [1]) was “inactive”.

`COc1cc2c(cc1OC)C(CN1CCN(c3ccccc3)CC1)OCC2` (centres undefined) gave a Delta blood pressure (Rattus norvegicus [8]) of -20 mmHg.

Molecule `COc1cc2c(cc1OC)C(CCN1CCN(c3cccc(C(F)(F)F)c3)CC1)OCC2` (centres undefined) has a Delta blood pressure (Rattus norvegicus [9]) of -2 mmHg.

In the case of `COc1cc2c(cc1OC)C(CCN1CCN(c3ccccc3Cl)CC1)OC(C)(C)C2` (centres undefined), the Delta blood pressure (Rattus norvegicus [1]) is reported as “inactive”.

For `COc1cc2c(cc1OC)C(CN1CCN(c3ccccc3Cl)CC1)OCC2` (centres undefined), the Delta blood pressure (Rattus norvegicus [1]) was “inactive”.

`COc1cc2c(cc1OC)C(CCCN1CCN(c3ccccc3OC)CC1)(c1ccc(F)cc1)OCC2` (centres undefined) was tested, and the Delta blood pressure (Rattus norvegicus [1]) was “inactive”.

For `COc1cc2c(cc1OC)C(CN1CCN(c3cccc(Cl)c3)CC1)OCC2` (centres undefined), the Delta blood pressure (Rattus norvegicus [1]) was “inactive”.

`COc1cc2c(cc1OC)C(CCN1CCN(c3ccc(F)cc3)CC1)OC(C)(C)C2` (centres undefined) showed a Delta blood pressure (Rattus norvegicus [10]) of -16 mmHg.

With `COc1cc2c(cc1OC)C(C)(CCCN1CCN(c3ccccc3Cl)CC1)OCC2` (centres undefined) the Delta blood pressure (Rattus norvegicus [1]) was “inactive”.

With `COc1cc2c(cc1OC)C(C)(C)COC2CCN1CCN(c2ccc(Cl)cc2)CC1` (centres undefined) the Delta blood pressure (Rattus norvegicus [11]) was -13 mmHg.

`COc1cc2c(cc1OC)C(C)(C)COC2CCN1CCN(c2ccccc2C)CC1` (centres undefined) was tested, and the Delta blood pressure (Rattus norvegicus [12]) was -8 mmHg and the Delta blood pressure (Rattus norvegicus [13]) was -18 mmHg.

With `COc1cc2c(cc1OC)C(CCN1CCN(c3ccccn3)CC1)OCC2` (centres undefined) the Delta blood pressure (Rattus norvegicus [14]) was -13 mmHg and the Delta blood pressure (Rattus norvegicus [15]) was -12 mmHg.

`COc1cc2c(cc1OC)C(C)(C)COC2CCN1CCN(c2ccccc2OC)CC1` (centres undefined) was tested, and the Delta blood pressure (Rattus norvegicus [1]) was “inactive”.

For `COc1cc2c(cc1OC)C(C)(C)COC2CCN1CCN(c2ccccn2)CC1` (centres undefined), the Delta blood pressure (Rattus norvegicus [1]) was “inactive”.

With `COc1cc2c(cc1OC)C(CN1CCN(c3ccc(Cl)cc3)CC1)OCC2` (centres undefined) the Delta blood pressure (Rattus norvegicus [16]) was -13 mmHg.

With `COc1cc2c(cc1OC)C(C)(CCCN1CCN(c3ccccc3OC)CC1)OCC2` (centres undefined) the Delta blood pressure (Rattus norvegicus [1]) was “inactive”.

In the case of `COc1cc2c(cc1OC)C(CCCN1CCN(c3cccc(C(F)(F)F)c3)CC1)(c1ccc(F)cc1)OCC2` (centres undefined), the Delta blood pressure (Rattus norvegicus [1]) is reported as “inactive”.
